# High-throughput results as filed in PubChem.
# T cruzi repl = T. cruzi replication inhibition. AID 1885. T. cruzi beta-gal in NIH3T3, luminescence, 90 h. hit rate 1.4% among 300,000. inhibition, % (no concentration beside the values);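 active = mean inhibition across valid replicates above about 55%, limit read from the data; inconclusive = mean below that limit but half or more replicates reach it; inactive = mean below it, under half of replicates reach it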;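 also: signal also drops with host cell toxicity which is not excluded here; 0% = plate median of DMSO wells and 100% = zero luminescence signal; higher percent means less beta-gal luminescence so fewer parasites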
#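 System: Mouse NIH/3T3 fibroblasts infected with β-gal-expressing T. cruzi Tulahuen C4 | Quantity: NIH/3T3 cells, 5,000 per well | Reagent: 5000 reporter trypomastigotes per well | Dosing: Compound pinned at 50 nL/well, DMSO | Schedule: 3 h host attachment, then at least 90 h co-culture | Detection: GalScreen luminescence, 60 min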
# HIF act = HIF pathway transcriptional activation. U2OS HRE-luciferase reporter, luminescence; normalized: DMSO 0%, desferrioxamine 100%. activation, % at 7.5 µM (by protocol). hit rate 0.32% among 300,000;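 active = mean activation of at least 10% of the iron chelator positive control signal, with at least half of replicates also reaching 10%; inconclusive = mean and replicate majority disagree about reaching 10%; inactive = mean and most replicates under 10%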
# KLF5 inh = kruppel-like factor 5 inhibition; DLD-1 KLF5 promoter-luciferase reporter, luminescence; inhibition, % at 5 µM; hit rate 0.23% among 290,000;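 active = inhibition above a per-plate limit of that plate's mean compound inhibition plus 3 SD, cut at about 60% in these data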;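 also: 0% = DMSO wells and 100% = LY294002 at 200 µM; higher means less KLF5 promoter-driven luciferase light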
# Bfl-1 A1 inh = inhibitors of the anti-apoptotic protein A1, read as caspase activation | MEF A1-2A-BIM cells, Caspase-Glo 3/7 luminescence, 3 h; percent of clofoctol response, vehicle zero | caspase activation, % (test concentration not listed) | hit rate 0.066% among 330,000;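 active = over half of replicate activation scores above 10%, or exactly half above 10 with the replicate mean above 10; inconclusive = replicate mean below 10 yet half the replicates above 10; inactive = over half of replicates below 10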
# Beta apoptosis = beta cell apoptosis inhibition | INS-1E cytokine-induced death, ATP luminescence, 48 h; percent of positive-control rescue, neutral wells zero | hit rate 0.8% among 300,000 | protection from apoptosis, % (test concentration not listed);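 active = Every replicate reaches about 75%, or at least half do and their mean reaches it too, limit read from the data; inconclusive = At least half of replicates reach the limit but their mean does not; inactive = Under half of replicates reach the limit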;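 also: 0% = cytokine-treated negative control wells and 100% = positive control rescue; higher means more ATP so stronger rescue from cytokine killing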
# Starred values were filed as active, the others as inactive; ? = inconclusive; . = no result given. Rows were chosen to be rich in hits. Some 2.3% of all compounds tested hit in one or more screens of this group.
SMILES,T cruzi repl,HIF act,KLF5 inh,Bfl-1 A1 inh,Beta apoptosis
Cc1ccc2nc(-c3ccc(-c4cccc(Cl)c4)cc3)c(NCc3ccccc3)n2c1,13.6,-1.3,.,-0.3,121.1*
CC(C)(C)c1cc(Cl)ccc1OCCOCCN1CCCC1,47.3,-0.1,-54.7,1.1,4.1
Cc1cccc2c(C(=O)N3CCCCC3)cc(-c3ccccc3)nc12,14.8,-6.0,-23.3,-0.1,-1.0
Cc1ccc(NC(=O)Cc2nn(C)c(=O)c3ccccc23)cc1F,-36.2,-0.2,-39.4,-2.6,86.4*
c1ccc(CCNc2ccnc3cc4ccccc4cc23)cc1,58.8*,-7.9,-75.1,.,.
Cc1cccc(/C(N)=N/OC(=O)c2ccco2)c1,-17.3,0.3,-172.6,0.5,5.2
CCN1C(=O)/C(=C\c2ccncc2)SC1=S,2.9,0.2,-15.4,1.1,-3.6
O=C(CN(c1ccc(Cl)cc1)S(=O)(=O)c1ccc(Cl)c([N+](=O)[O-])c1)NCCc1ccc(F)cc1,7.0,0.1,-21.6,0.6,2.6
CCOc1ccc(C(=O)C(C)OC(=O)Cn2[nH]c(=O)c3ccccc3c2=O)cc1 (stereo unspecified),-3.3,-0.6,-14.3,1.2,5.9
c1ccc(CCNc2ncnc3ccccc23)cc1,22.1,2.2,-67.7,-2.1,100.1*
C=C(C)CCC(C)N1CCC(n2nccc2NC(=O)CCOc2ccccc2)CC1 (stereo unspecified),40.5,0.3,-29.4,0.2,5.7
O=[N+]([O-])c1c(Nc2ccc(O)cc2)cc(Cl)c2nonc12,64.1*,-2.3,25.5,1.2,99.8*
C#CCOCCOCCOCCNc1nc(N2CCN(C(=O)CCCCCCCCCCNC(=O)[C@H]([C@@H](C)CC)n3cc(CCCCN=C(N)N)nn3)CC2)nc(N2CCN(C(=O)CCCCCCCCCCNC(=O)[C@H]([C@@H](C)CC)n3cc(CCCCN=C(N)N)nn3)CC2)n1,.,.,.,-0.4,99.2*
COc1cc(-c2nc(-c3ccc4c(c3)-c3ccccc3S4(=O)=O)c(-c3ccccc3)[nH]2)cc(OC)c1OC,58.7*,-0.4,-21.3,-0.4,26.4
Clc1ccc(OCCOCCN2CCc3ccccc3C2)c(Cl)c1,58.9*,0.1,-33.9,-0.1,2.5
CSCCC(NC(=O)c1ccco1)C(=O)OCC(=O)N(Cc1ccccc1)C(C)(C)C (stereo unspecified),-17.7,-2.0,.,-0.5,-4.3
O=C(NCCN1CCOCC1)c1ccc2c(c1)N(Cc1ccccc1)C(=O)CS2,-3.5,0.5,1.1,0.1,-9.5
COc1cccc(CNC(=O)CCC2CCCN(C/C=C/c3ccccc3OC)C2)c1 (stereo unspecified),66.1*,0.0,-4.8,-0.1,-0.1
Cc1noc(C)c1C(=O)OCC(=O)Nc1ccc(S(N)(=O)=O)cc1,.,.,.,-0.6,2.0
COc1cc(NC(=O)c2cccs2)ccc1NC(=O)Cc1ccccc1,-10.7,0.1,-27.1,0.9,0.9
COc1ccc(CC(=O)NCC2CCCN(Cc3cc(OC)cc(OC)c3)C2)cc1 (stereo unspecified),57.7*,-14.3,-10.0,1.7,.
COCC(C)N1CCC(Oc2ccc(C(=O)N3CCCC3)cc2)CC1 (stereo unspecified),1.8,-0.5,-39.3,0.5,-2.0
CCCn1cnnc1CNC(=O)C1CCC(=O)N(CCc2ccc(OC)cc2)C1 (stereo unspecified),-8.8,-0.4,-18.8,0.7,-5.3
CN1CCN(C2Cc3cc(F)ccc3Sc3ccc(Cl)cc32)CC1 (stereo unspecified),33.8,1.0,.,0.6,12.8
CCc1ccc(/C=C2\SC(=S)N(CCCC(=O)Nc3ccccn3)C2=O)cc1,62.0*,-4.1,-8.3,-1.7,-6.5
SMILES,T cruzi repl,HIF act,KLF5 inh,Bfl-1 A1 inh,Beta apoptosis
c1ccc(Cn2nnnc2C(c2cccnc2)N2CCN(c3ccccc3)CC2)cc1 (stereo unspecified),81.2*,-0.1,-1.1,-1.3,-5.2
O=C(Nc1ccc(Nc2ccccc2)cc1)c1ccc(Cl)cc1,12.8,-0.1,.,-0.2,13.6
CC(C)(C)C1CCC(OCC(O)CN2CCN(Cc3ccccc3)CC2)CC1 (stereo unspecified),57.1*,0.1,-9.7,0.0,1.0
Cc1cc2c(NCCc3ccccc3)ncnc2s1,3.8,2.3,-103.1,-1.2,107.6*
COc1ccccc1C(=O)C1CCCN(Cc2ccc(Oc3ncccn3)cc2)C1 (stereo unspecified),73.0*,0.0,-26.9,-0.4,2.9
O=C1CCCC2=C1C(Cc1ccccc1)C1=C(CCCC1=O)O2,8.8,350.7*,-0.6,-0.2,4.6
Cc1nn(CC(=O)N2c3ccccc3NC(=O)C2(C)C)c(C)c1[N+](=O)[O-],5.1,2.5,11.2,0.2,.
O=[N+]([O-])c1ccc(Nc2nc(N/N=C/c3cccc(F)c3)nc(N3CCCC3)n2)cc1,32.9,0.4,-2.8,0.7,23.8
Cc1cc(/C=N/NC(N)=S)c(C)n1-c1ccc(Cl)cc1,24.7,-0.1,-29.1,-0.7,-3.1
O=C(Cc1cccs1)N1CCN(S(=O)(=O)c2cc(Cl)ccc2Cl)CC1,-5.7,-4.4,.,1.1,1.3
